This is an account of results in ChEMBL document CHEMBL1123541, “Preparation and antitumor activity of 7-substituted 1,2-aziridinomitosenes” (J Med Chem, 1986).

Series [1] relates to Mus musculus. The experiment in a line: Average weight change of BDF1 female mice at a dose of 4 mg/kg per injection. It counts as functional. The method in brief:
(§1)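 BDF1 female mice implanted ip with 10^6 ascites leukemia cells, then given the aziridinomitosene on day 1 only, six mice per dose. Average weight change is the weight difference between the treated and control groups.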

For series [2], the system named is P388. Nature of the series: Minimum effective dose determined against P-388 Murine leukemia in BDF1 female mice. It counts as functional. The conditions noted are these: Mus musculus, read-out: MED.
For series [3], the system named is P388. Nature of the series: Compound was tested for antitumor activity against P388 Murine leukemia in BDF1 female mice at a dose of 16 mg/kg per injection. It counts as functional, Mus musculus. The method in brief:
(§2)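 P388 ascites cells (10^6) implanted ip into BDF1 female mice. Aziridinomitosene given on day 1 only, six mice per dose; ten saline-treated mice on day 1 only as controls. Read-out is median survival time in days, %T/C = MST treated/MST control × 100, with 125 taken as significant. Mitomycin C run as a positive control at its optimal dose.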

Series [4] concerns Mus musculus. The experiment in a line: Average weight change of BDF1 female mice at a dose of 64 mg/kg per injection. It counts as functional. In a few lines: as §1
Series [5] has as its system Mus musculus. The experiment in a line: Average weight change of BDF1 female mice at a dose of 16 mg/kg per injection. It counts as functional. In a few lines:
as §1

Series [6] deals with P388. The experiment in a line: Compound was tested for antitumor activity against P388 Murine leukemia in BDF1 female mice at a dose of 3.2 mg/kg per injection given as MST treated / MST control x 100. It counts as functional, Mus musculus. In a few lines: as §2
Series [7] concerns Mus musculus. Nature of the series: Average weight change of BDF1 female mice at a dose of 8 mg/kg per injection. It counts as functional. In a few lines:
as §1

Series [8] in a line: Partition coefficient (logP). It counts as physicochemical. The conditions noted are these: octanol/water.
Series [9] relates to Mus musculus. The experiment in a line: Average weight change of BDF1 female mice at a dose of 32 mg/kg per injection. It counts as functional. The method in brief:
as §1

The test system of series [10] is P388. The experiment in a line: Compound was tested for antitumor activity against P388 Murine leukemia in BDF1 female mice at a dose of 64 mg/kg per injection. It counts as functional, Mus musculus. In a few lines:
as §2

Series [11] deals with P388. Nature of the series: Compound was tested for antitumor activity against P388 Murine leukemia in BDF1 female mice at a dose of 32 mg/kg per injection. It counts as functional, Mus musculus. In a few lines: as §2
In series [12] the test system is P388. The experiment in a line: Compound was tested for antitumor activity against P388 Murine leukemia in BDF1 female mice at a dose of 8 mg/kg per injection. It counts as functional, Mus musculus. In a few lines:
as §2

Series [13] relates to P388. The experiment in a line: Compound was tested for antitumor activity against P388 Murine leukemia in BDF1 female mice at a dose of 4 mg/kg per injection. It counts as functional, Mus musculus. In a few lines:
as §2

Series [14] has as its system Mus musculus. Nature of the series: Average weight change of BDF1 female mice at a dose of 6 mg/kg per injection. It counts as functional. The method in brief:
as §1

The test system of series [15] is L1210. The experiment in a line: Compound was tested for antitumor activity against L-1210 Murine leukemia in BDF1 female mice at a dose of 1.5 mg/kg per injection. It counts as functional, Mus musculus. In a few lines:
(§3)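 L-1210 leukemia, NCI protocol: 10^6 ascites cells implanted ip into BDF1 female mice. Six mice per dose, single dose on day 1 only, with a 36-mouse control group. Read-out is median survival time (MST), reported as %T/C = MST treated/MST control × 100, with 125 taken as significant. Average weight change is treated minus control weight.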

For series [16], the system named is L1210. Nature of the series: Compound was tested for antitumor activity against L-1210 Murine leukemia in BDF1 female mice at a dose of 3 mg/kg per injection. It counts as functional, Mus musculus. The method in brief: as §3
Series [17] relates to L1210. The experiment in a line: Compound was tested for antitumor activity against L-1210 Murine leukemia in BDF1 female mice at a dose of 12 mg/kg per injection. It counts as functional, Mus musculus. The method in brief:
(§4)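 L-1210 run per NCI protocol. 10^6 ascites cells implanted ip into BDF1 female mice. Aziridinomitosene given on day 1 only, six mice per dose, with a control group of 36 mice. Median survival time in days is recorded, and %T/C = MST treated/MST control × 100, with 125 taken as significant.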

In series [18] the test system is L1210. Nature of the series: Compound was tested for antitumor activity against L-1210 Murine leukemia in BDF1 female mice at a dose of 6 mg/kg per injection. It counts as functional, Mus musculus. The method in brief: as §4
The test system of series [19] is Mus musculus. The experiment in a line: Average weight change of BDF1 female mice at a dose of 12 mg/kg per injection. It counts as functional. The method in brief: as §1
The subject of series [20] is Mus musculus. Nature of the series: Average weight change of BDF1 female mice at a dose of 1.5 mg/kg per injection. It counts as functional. In a few lines: as §3
Series [21] deals with Mus musculus. The experiment in a line: Average weight change of BDF1 female mice at a dose of 3 mg/kg per injection. It counts as functional. The method in brief: as §3

Each structure is given as a SMILES string.

`CC1=C(NCc2ccco2)C(=O)c2c(COC(N)=O)c3n(c2C1=O)CC1NC31` (stereo unspecified): the Weight change in the series on Mus musculus [1] is recorded as -0.7 g; in the series with Mus musculus [4], -1.8 g; with Mus musculus [5] it was -1.7 g; in the series on Mus musculus [7], 0.1 g; in the series on Mus musculus [9], -1.2 g. The minimal effective dose with P388 [2] stood at 8 mg/kg. Also, the MST in the series on P388 [3] was found to be 156 days; with P388 [10], 183 days; in the series with P388 [11], 189 days; with P388 [12], 144 days; with P388 [13] it was 122 days. In addition, the T/C (commonly the ratio of treated to control) in the series on P388 [6] is given as 228%. Also, in series [8], the logP (in general, a log measure of how a compound divides between an organic and an aqueous phase) is 1.33.
Regarding `CO[C@@]12[C@H](COC(N)=O)C3=C(C(=O)C(C)=C(N)C3=O)N1C[C@@H]1N[C@@H]12` [MITOMYCIN], the Weight change in the series with Mus musculus [14] is reported as -3.3 g; in the series on Mus musculus [19], -4.8 g; in the series on Mus musculus [20], -0.8 g; in the series with Mus musculus [21] it was -0.9 g. Further, the values for the T/C in the series with L1210 [15] and in the series on L1210 [16] were 116% and 118%, respectively. Also, the % T/C in the series on L1210 [17] amounted to 118%; with L1210 [18] it was 146%.
